Laboratory results taken from the array DNA melting data of Ke et al. (doi:10.1101/2024.01.08.574731).

Legend:
[1] = folding enthalpy; higher = less favourable; fluorescence melt of hairpins on a sequencing array, two-state fit; conditions: sodium 0.088 M
In short: (§1)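 To match UV melts, fitted temperatures were raised by 9.35 °C. These fits were bootstrapped two-state models that gave melting temperature and folding enthalpy, combined by inverse variance over four replicates. The input was normalised Cy3 fluorescence of library hairpins with annealed Cy3 and quencher oligos on a sequenced MiSeq flow cell, imaged in 50 mM Na-HEPES pH 8.0, 25 mM NaCl in 2.5 °C steps up to 60 °C.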

[2] = melting temperature; fluorescence melt of hairpins on a sequencing array, two-state fit, raised by 9.35 °C to match UV melts; conditions: sodium 0.088 M
In short: as §1

| Sequence | folding enthalpy [1] | Tm [2] |
| --- | --- | --- |
| GCAGTGCGAAAGCCGTGC (((..((....))..))) | -21.1 kcal/mol | 46.4 °C |
| GATCTTACGGAAGATC ((((((....)))))) | -29.2 kcal/mol | 44.1 °C |
| GATCCGTTACCGGATC ((((((....)))))) | -34.6 kcal/mol | 59.5 °C |
| CGGCTCCGGAAACGGCCG (((..(((....)))))) | -27.1 kcal/mol | 50.3 °C |
| GTCCACGAAAGTGAGGAC ((((((....)))..))) | -21.9 kcal/mol | 46.4 °C |
| GAAGGCGAAAGCCTGTTC ((((((....)))..))) | -9.93 kcal/mol | 47.9 °C |
| GGCGTACGAAAGTATGCC (((.(((....))).))) | -41.9 kcal/mol | 65.5 °C |
| ATCGAGAAATCGAT (((((....))))) | -23.9 kcal/mol | 39.5 °C |
| GGCTTTCGAAAGAAGCC (((.(((....)))))) | -41.6 kcal/mol | 52.8 °C |
| GGCCGCTCGAAAGAGGCC (((..(((....)))))) | -48.5 kcal/mol | 56.5 °C |
| CGCAATCGGAAACGAGCG (((..(((....)))))) | -25.4 kcal/mol | 42.4 °C |
| CGAGTCGGAAACGATTCG (((.(((....))).))) | -47.2 kcal/mol | 50.4 °C |
| GGTCGCCCGAAAGGGACC (((..(((....)))))) | -15.8 kcal/mol | 45.1 °C |
| GCGGTGTCCCGC ((((....)))) | -32.1 kcal/mol | 56.5 °C |
| GGGTCTCGAAAGAGGCCC (((.(((....))).))) | -29.1 kcal/mol | 67.7 °C |
| GGCAGCGCGAAAGCGGCC (((..(((....)))))) | -17.3 kcal/mol | 58.3 °C |
| CGCCCCGGAAACGGTGCG (((.(((....))).))) | -49.4 kcal/mol | 53.9 °C |
| GCTTCCCCGAAAGGGAGC (((..(((....)))))) | -19.2 kcal/mol | 46.6 °C |
| GATCTCTTCAGAGATC ((((((....)))))) | -40.9 kcal/mol | 60.1 °C |
| GGGGCATCGAAAGATCCC (((..(((....)))))) | -21.9 kcal/mol | 48.4 °C |
| GGACGCGGAAACGCGTTC (.(((((....))))).) | -16.6 kcal/mol | 62.2 °C |
| GTCGGGGGAAACCCCAAC ((.((((....)))).)) | -16.1 kcal/mol | 38.5 °C |
| GGAAACGAAAGTTACTCC ((((((....)))..))) | -10.2 kcal/mol | 22.8 °C |

| Sequence | folding enthalpy [1] | Tm [2] |
| --- | --- | --- |
| GCAAACGGAAACGTTCGC ((.((((....)))).)) | -29.7 kcal/mol | 46.4 °C |
| GAAGTCGGAAACAACTTC (((((.(....).))))) | -27.2 kcal/mol | 33.4 °C |
| GATCTTCCCAAGATC ((((((...)))))) | -37.6 kcal/mol | 45.8 °C |
| GGAAGCGAAAGCTCTTCC ((((((....)))..))) | -18.9 kcal/mol | 43 °C |
| GATCCTTTCAGGATC ((((((...)))))) | -41.3 kcal/mol | 57.4 °C |
| GATCACCCTGTGATC ((((((...)))))) | -42.3 kcal/mol | 59.3 °C |
| GCCGTGCGAAAGCGTGGC (((..((....))..))) | -37.1 kcal/mol | 63.4 °C |
| GATCCCAGTTGGGATC ((((((....)))))) | -42 kcal/mol | 61.2 °C |
| GAACCTGGAAACAGATTC (((.(((....))).))) | -17.9 kcal/mol | 31.9 °C |
| GACTCCGAAAGGATGGTC ((((((....)))..))) | -21.7 kcal/mol | 39.4 °C |
| GCCCAGGGAAACCTAGGC (((.(((....))).))) | -21.5 kcal/mol | 43.2 °C |
| GTAGCCGGAAACGGTTGC (.(.(((....))).).) | -15.2 kcal/mol | 36.4 °C |
| GATCTCCTATGAGATC ((((((....)))))) | -39.2 kcal/mol | 53.4 °C |
| GGTAGGGGAAACCCTGTC (..((((....))))..) | -13.1 kcal/mol | 32.2 °C |
| GTCTCTCGAAAGAGGGAC (((.(((....))).))) | -36.1 kcal/mol | 55.5 °C |
| GATCCGTAAACGGATC ((((((....)))))) | -38.2 kcal/mol | 60.3 °C |
| GTAATCGAAAGATGTAC ((((((....))).))) | -16.9 kcal/mol | 30.8 °C |
| GCTCTTCGAAAGAAAAGC (((.(((....))).))) | -31.4 kcal/mol | 34.6 °C |
| GATCCACGAGTGGATC ((((((....)))))) | -39.8 kcal/mol | 62.8 °C |
| GGCTTACGAAAGTACGCC (((.(((....))).))) | -48 kcal/mol | 52.9 °C |
| GATGGCGAAAGCCACATC ((((((....)))..))) | -7.73 kcal/mol | 28.8 °C |
| GCCTACGAAAGTAAAGGC ((((((....)))..))) | -41.2 kcal/mol | 50.2 °C |
| GATCAGGGAAACCCGATC ((((.((....)).)))) | -26.1 kcal/mol | 43 °C |

| Sequence | folding enthalpy [1] | Tm [2] |
| --- | --- | --- |
| GCATGCGAAAGCATTTGC ((((((....)))..))) | -14.4 kcal/mol | 42.3 °C |
| GTCGCCGGAAACGGTGGC (.(.(((....))).).) | -25.5 kcal/mol | 52.2 °C |
| GATCTTTACGAAGATC ((((((....)))))) | -32.2 kcal/mol | 45.3 °C |
| GTGGTAGCGAAAGCTCAC (((..(((....)))))) | -18.1 kcal/mol | 43.8 °C |
| GTCTACGAAAGTATGGAC ((((((....)))..))) | -16.3 kcal/mol | 31.3 °C |
| GATCTTGGCCAAGATC ((((((....)))))) | -57.1 kcal/mol | 54.8 °C |
| GCATAGCGAAAGCTAAGC ((.((((....)))).)) | -16.2 kcal/mol | 51.2 °C |
| GCAGGCGGAAACACCTGC (((((.(....).))))) | -48.9 kcal/mol | 54.1 °C |
| GCCAAATCGAAAGATGGC (((..(((....)))))) | -27.2 kcal/mol | 47.4 °C |
| GCGGGGCGAAAGCGCAGC ((.(.((....)).).)) | -23.5 kcal/mol | 59.5 °C |
| CCTTGGAAACAAGG (((((....))))) | -15.7 kcal/mol | 47.2 °C |
| GAGCTAGGAAACCAGCTC (((((.(....).))))) | -39.1 kcal/mol | 46.3 °C |
| GATCTGTCTGCAGATC ((((((....)))))) | -42.1 kcal/mol | 52.9 °C |
| GAGGTGGGAAACCACCTC (((((((....))))))) | -31 kcal/mol | 69.2 °C |
| GCGTAGCGAAAGCACCGC (((..((....))..))) | -10.6 kcal/mol | 47.8 °C |
| GCAGAGCGAAAGCTGGGC ((..(((....)))..)) | -19.6 kcal/mol | 50.7 °C |
| GATCATCTGTATGATC ((((((....)))))) | -36.2 kcal/mol | 47.1 °C |
| GCTTGCGAAAGCAAGAGC ((((((....)))..))) | -12.3 kcal/mol | 56.3 °C |
| GGTGTCGAAAGACTGACC ((((((....)))..))) | -18.4 kcal/mol | 40.5 °C |
| GATGCTGGAAACAGCACC (.(((((....))))).) | -14.4 kcal/mol | 39.4 °C |
| GTGCGCGAAAGCGCCAC ((((((....))).))) | -8.65 kcal/mol | 52.2 °C |
| GCCATCCGAAAGGAGGGC (((.(((....))).))) | -44 kcal/mol | 67.2 °C |
| GGGGGTGGAAACACTCCC (((.(((....))).))) | -37.6 kcal/mol | 56.5 °C |

| Sequence | folding enthalpy [1] | Tm [2] |
| --- | --- | --- |
| GGCTGTGGAAACGCAGTC (.(((.(....).))).) | -23.4 kcal/mol | 42.4 °C |
| GTTCCTGGAAACGGGAAC (((((.(....).))))) | -40.9 kcal/mol | 50.7 °C |
| GAGAACGAAAGTTTCTC ((((((....))).))) | -25.1 kcal/mol | 43.5 °C |
| GATCGGCTTCCGATC ((((((...)))))) | -44.9 kcal/mol | 56.1 °C |
| CGGGGTCGGAAACGACCG (((..(((....)))))) | -7.49 kcal/mol | 51.9 °C |
| GGGAAAGAAATTTCCC ((((((....)))))) | -27.4 kcal/mol | 48.7 °C |
| GCGGCGCGAAAGCAGCGC (((..((....))..))) | -27.4 kcal/mol | 68.1 °C |
| GCGTCCGAAAGGACACGC ((((((....)))..))) | -14.6 kcal/mol | 60 °C |
| GCGTCATTACGC ((((....)))) | -22.9 kcal/mol | 55 °C |
| GATCCCCTTAGGGATC ((((((....)))))) | -45 kcal/mol | 63.2 °C |
| CGGTGTCGGAAACGACCG (((..(((....)))))) | -11.9 kcal/mol | 47.5 °C |
| GAGCGGGGAAACTCGCTC (((((.(....).))))) | -38.3 kcal/mol | 60.4 °C |
| GGCTTGGGAAACCGAGCC ((((.((....)).)))) | -54.1 kcal/mol | 58.5 °C |
| GTTCGTGAAAACGAAC ((((((....)))))) | -32 kcal/mol | 61.9 °C |
| GATCAGCGCCCTGATC ((((((....)))))) | -39.5 kcal/mol | 49 °C |
| GCGCTGTCGAAAGACCGC (((..(((....)))))) | -22.8 kcal/mol | 52.3 °C |
| GGAAAGGGAAACCTCTCC (((.(((....))).))) | -14.8 kcal/mol | 33 °C |
| GTCGTGGGAAACCGCGAC ((((.((....)).)))) | -48.7 kcal/mol | 60.8 °C |
| GCATCTCGAAAGAGGTGC (((.(((....))).))) | -37.4 kcal/mol | 59.8 °C |
| GATCCAGATCTGGATC ((((((....)))))) | -48 kcal/mol | 54.3 °C |
| GATCGTATCAACGATC ((((((....)))))) | -35.5 kcal/mol | 55 °C |
| GATCGCGGAAACACGATC (((((.(....).))))) | -30.7 kcal/mol | 48.6 °C |
| GACTCCGAAAGGAAGTC ((((((....))).))) | -28.8 kcal/mol | 52.4 °C |
